Most compounds without a hit are left out; they make up all but 1.7% or so of the library.
RanGTP-Impb inh: inhibitors of RanGTP-importin-beta interaction, primary screen, biochemical, FRET, CFP-Ran, YFP-importin-beta, homogeneous; cell-free CFP-Ran/YFP-importin-beta FRET ratio; inhibition, % (no concentration beside the values); actives 1.1% (n = 300,000);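 active = more than half of the replicate wells show a fall in the fluorescence ratio signal beyond about 16%, limit read from the data, passing the limit was not always enough; inconclusive = exactly half of the replicate wells pass the set limit; inactive = fewer than half of replicates pass the limit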;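 also: 0% = DMSO wells and 100% = Ran loaded with GDP instead of GTP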
Runt-CBFb FRET: blocks binding of human RUNX1 Runt domain to CBFb; Cerulean-Runt/Venus-CBFb FRET ratio 530/480, 1 h; inhibition, % at 20 µM; actives 0.46% (n = 220,000);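 active = inhibition over about 50% at 20 µM in the single-dose screen, limit read from the data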;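 also: 0% = DMSO wells and 100% = excess unlabeled CBFb competitor control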
Target sequence (Q01196 whole entry, looked up, the tested form may be a part): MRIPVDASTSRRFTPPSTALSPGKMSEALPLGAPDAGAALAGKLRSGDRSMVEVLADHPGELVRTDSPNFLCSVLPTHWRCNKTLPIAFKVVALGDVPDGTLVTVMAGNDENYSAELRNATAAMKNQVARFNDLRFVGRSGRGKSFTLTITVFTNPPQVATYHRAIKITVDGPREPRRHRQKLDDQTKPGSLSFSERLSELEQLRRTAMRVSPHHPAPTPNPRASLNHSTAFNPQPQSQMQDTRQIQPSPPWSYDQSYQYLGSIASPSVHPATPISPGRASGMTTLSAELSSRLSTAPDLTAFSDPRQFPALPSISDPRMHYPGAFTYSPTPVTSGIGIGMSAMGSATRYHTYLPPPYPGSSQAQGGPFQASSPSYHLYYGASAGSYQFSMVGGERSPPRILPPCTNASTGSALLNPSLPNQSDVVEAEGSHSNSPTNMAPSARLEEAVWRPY
Target sequence (Q13951 whole entry, looked up, the tested form may be a part): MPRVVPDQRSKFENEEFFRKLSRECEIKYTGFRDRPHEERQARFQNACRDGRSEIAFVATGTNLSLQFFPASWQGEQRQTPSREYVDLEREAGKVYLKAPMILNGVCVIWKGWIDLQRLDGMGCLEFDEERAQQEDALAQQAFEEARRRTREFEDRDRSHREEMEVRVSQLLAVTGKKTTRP
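Assay system: Cerulean-tagged RUNX1 Runt domain (FRET donor) fusion protein / Amount: 100 nM each of Venus-CBFb and Cerulean-Runt domain / Medium: Tris buffer pH 7.5 with salts and BSA / Also added: Venus-CBFb 100 nM / Schedule: 1 h complex formation plus 1 h compound treatment, room temperature / Signal: FRET fluorescence / Read-out: loss of energy transfer signal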
Runt-SMMHC FRET: Runt domain-CBFb-SMMHC interaction inhibition; actives 0.74% (n = 220,000); Q01196+Q13951; Cerulean-Runt/Venus-CBFb-SMMHC FRET ratio 530/480, 1 h; inhibition, % at 20 µM; AID 1434;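 active = mean inhibition across duplicate retests at 20 µM reaching about 50%, limit read from the data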;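 also: 0% = DMSO wells and 100% = wells with excess untagged CBFb-SMMHC; inhibitors lower the FRET ratio by blocking Runt binding to CBFb-SMMHC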
Hck Nef HTS: inhibitors of human Hck kinase activated by Nef | inhibition, % at 20 µM | actives 0.68% (n = 220,000) | Recombinant Hck-YEEI plus Nef, Z-Lyte FRET kinase assay | P08631 | AID 463187;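 active = Hck-Nef kinase inhibition above about 50%, limit read from the data; inactive = inhibition below that limit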;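 also: 0% = DMSO with Hck plus Nef and 100% = Hck alone without Nef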
YIC counter: counter-screen YIC FRET for RanGTP-importin-beta inhibitors; shares compounds with RanGTP-Impb inh; Purified YIC probe, intramolecular FRET ratio YFP/CFP; IC50, µM; actives 40% (n = 1,000);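 active = fitted half-maximal inhibitory concentration no more than tenfold above the top dose tested; inconclusive = flat fit with 30 to 70% activity, or poor fit; inactive = half-maximal concentration beyond tenfold above the top dose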
Hck-Nef confirm: Hck-Nef kinase inhibition, confirmation; shares compounds with Hck Nef HTS; Recombinant Hck-YEEI:Nef, Z-Lyte FRET kinase assay; calls only at 10 µM; actives 28% (n = 1,300); AID 463188;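 active = average inhibition of at least 50%, with Z-scores no higher than 3 in both the phospho-tyrosine peptide and fluorescence counterscreens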
An asterisk follows results filed as active; i = inactive; ? = inconclusive; . = no result shown; + = active, no number.

SMILES	RanGTP-Impb inh	Runt-CBFb FRET	Runt-SMMHC FRET	Hck Nef HTS	Hck-Nef confirm	others
CC(CC(=O)Nc1ccccc1)NCCCN1CCCC1=O (centres undefined)	5.2	.	.	.	.
CCCc1cc(=O)oc2c(CN3CCCC3)c(O)c(Cl)cc12	61.6*	98.1*	159.8*	116.3*	i	YIC counter=27.2*
O=C(NN1C(=O)NC2(CCCCC2)C1=O)c1ccc(-c2ccc([N+](=O)[O-])cc2)o1	-2.8	.	.	.	.
Cc1ccc(Oc2cc(NN3CCCCC3)c([N+](=O)[O-])cc2[N+](=O)[O-])c(Cl)c1	-8.0	.	.	.	.
N#CC1=C(N)Oc2cc3c(cc2C1c1ccc(Cl)cc1)OCO3 (centres undefined)	28.7*	-0.5	2.8	5.3	.	YIC counter=>50
Cc1cc(C)nc(SC(C(=O)O)c2ccccc2)n1 (centres undefined)	2.8	0.1	3.0	0.9	.
N#Cc1ccc(CSc2nnc(NC(=O)c3ccc4ncsc4c3)s2)cc1	2.0	-6.1	-48.9	68.2*	i
O=C(NC(=O)c1ccc(Cl)cc1)Nc1ccc(-c2cnco2)cc1	-1.2	-1.6	-1.2	60.2*	i
CC(C)N1C(=O)/C(=C\c2nc3ccccc3c(=O)[nH]2)c2ccccc21	.	-12.8	-31.4	4.3	.
CC(NCC(=O)Nc1cc(S(=O)(=O)N2CCCCCC2)ccc1Cl)c1ccccc1 (centres undefined)	-1.5	-0.8	0.4	12.9	.
O=C(NCc1ccc2c(c1)OCO2)c1cnc2ccccn2c1=O	2.8	-2.3	-11.6	-4.4	.
CCNc1c(NC(=O)COc2ccc(Cl)cc2)c(=O)oc2ccccc12	0.0	.	.	.	.
CC(=O)c1cccc(NC(=O)c2ccc(Br)o2)c1	1.9	-1.8	2.4	-1.7	.
Cc1ccc([C@@H]2[C@@H]3C(=O)N(C)C(=O)[C@@H]3[C@@H]3C(=O)Nc4ccccc4C(=O)N23)cc1	-0.8	.	.	.	.
Clc1ccc2[nH]c3c(c2c1)CCc1cn[nH]c1-3	-3.7	4.0	-1.3	59.6*	+
C=CCn1c(SCC(=O)NNC(=O)Nc2ccc(C)cc2)nnc1-c1ccccc1	-0.8	0.6	-2.0	16.4	.
Clc1ccc(/C=N/Nc2ncnc3nc[nH]c23)cc1	-2.8	1.8	2.0	84.1*	+
CCOc1cc(/C=C(\C#N)C(=O)Nc2ccccc2[N+](=O)[O-])ccc1OCc1cccc2ccccc12	.	1.3	-5.1	55.3*	.
O=C(NCc1ccc(F)cc1)C(=O)NCC1OCCN1S(=O)(=O)c1cccs1 (centres undefined)	0.2	-0.6	-0.1	0.3	.
CCCSc1nc2c(cnn2-c2ccccc2)c(=O)n1N	-5.7	2.6	-0.5	76.4*	+
C=CCn1c(Sc2nnc(C)s2)nc2c1c(=O)[nH]c(=O)n2C	5.0	-2.3	3.2	2.2	.
CC(C)CCN(CCC(C)C)CC(O)Cn1c2ccccc2c(=O)c2ccccc21 (centres undefined)	57.2*	107.1*	82.5*	117.2*	.	YIC counter=3.73*
CC(C)N(C(=O)COC(=O)[C@@H]1CC(O)CN1S(=O)(=O)c1ccc(C(C)(C)C)cc1)C(C)C (some centres undefined)	10.9	-4.0	2.3	-14.7	.
Cc1ccn2c(Nc3ccccc3C)c(-c3ccncc3)nc2c1	2.6	-0.8	1.1	12.6	.
Cc1cc2ccccc2c(=O)[nH]1	1.8	-1.4	1.2	-2.4	.
SMILES	RanGTP-Impb inh	Runt-CBFb FRET	Runt-SMMHC FRET	Hck Nef HTS	Hck-Nef confirm	others
N#Cc1c(N)[nH]c(=S)c(C#N)c1-c1ccccc1	30.6*	38.8	62.3	2.9	.	YIC counter=>50
[N-]=[N+]=NC[C@H](Cc1ccccc1)N1CCN(Cc2ccccc2)CCC1=O	0.7	.	.	.	.
COc1ccc2cc(C#N)c(N3CCN(C(=O)c4ccccc4C)CC3)nc2c1	30.7*	12.1	6.0	-30.0	.	YIC counter=>50
O=C(N/N=C/c1coc2ccccc2c1=O)c1cc(O)cc(O)c1	.	-12.0	-46.5	62.7*	+
CCOC(=O)c1[nH]c2ccccc2c1NC(=S)Nc1cc(C)ccc1C	-15.4	-1.7	-6.3	56.8*	i
CC1=NNC(=O)/C1=C\c1cn(-c2ccccc2)nc1-c1cccs1	-3.4	4.8	-10.9	99.2*	+
Cc1oc(-c2cc(F)ccc2F)nc1CN1CCCN(C(=O)c2ccco2)CC1	0.6	-2.0	0.3	6.9	.
CCOC(=O)NCCOC(=O)Nc1ccc(Cl)cc1	-1.9	2.5	-4.5	58.3*	i
Cc1cc(-c2csc(NC(=O)c3ccc(=O)[nH]c3)n2)c(C)n1Cc1ccco1	-4.4	20.1	-7.9	81.2*	i
CCS(=O)(=O)c1ccc(S(=O)(=O)CC)s1	36.1*	-1.2	-0.5	1.0	.	YIC counter=>50
CCOc1ccc(-n2c(N)c(C(=O)NCc3ccco3)c3nc4ccccc4nc32)cc1	25.1*	34.7	86.0*	52.9*	i	YIC counter=20.8*
CCOC(=O)CCN(Cc1ccccc1)S(=O)(=O)c1csc(C(N)=O)c1	1.4	.	.	.	.
Cn1c(C(=O)N2CCN(C(=O)c3ccco3)CC2)cc2c(=O)n3ccccc3nc21	2.5	20.4	45.1	24.8	.
Cc1ccc(S(=O)(=O)N2CCCN(c3nc4cc(C)ccc4cc3C#N)CC2)cc1	32.0*	8.0	48.4	-0.2	.	YIC counter=27.9*
C=CCNC(=O)c1cccc(OC2CCN(CC(C)(C)C)CC2)c1	18.5*	.	.	.	.	YIC counter=>50
Cc1ccc2nc(NC(=O)c3ccc4ncsc4c3)sc2c1	2.8	1.0	6.3	14.0	.
Cc1ccc2occ(C3N[C@H](C(=O)O)CS3)c(=O)c2c1 (some centres undefined)	2.7	1.9	2.1	73.2*	i
Cc1ccc2occ(C3NC(C(=O)O)CS3)c(=O)c2c1 (centres undefined)	-3.0	6.1	5.4	82.5*	+
COc1ccc(CCn2c(SCC(=O)Nc3cc(C)on3)nc3ccsc3c2=O)cc1OC	.	-2.3	1.2	65.0*	i
Cc1ccc(C(=O)Oc2cc(C)n(C)c(=O)c2)cc1	-1.0	-0.9	-1.9	-2.9	.
CSCC(C)N1CCC(CCC(=O)NC2CC2)CC1 (centres undefined)	5.1	.	.	.	.
Cc1ccc2occ(/C=N/NC(=O)[C@@H](N)Cc3ccccc3)c(=O)c2c1	-2.8	0.2	1.4	79.7*	+
CCOC(=O)c1nnn2c1nc(Nc1cccc(C(F)(F)F)c1)c1ccccc12	4.1	-1.6	-1.2	66.0*	i
CC1=NNC(=O)/C1=C\c1cn(-c2ccccc2)nc1-c1ccc(F)cc1	-3.2	-5.1	-17.7	85.7*	+
COc1cc(OC)c(OC)cc1C#N	0.9	-0.1	-0.8	24.8	.
